# EBV gp42 block: inhibitors of Epstein-Barr virus glycoprotein 42. Fluorescence polarization binding assay, mP read-out. inhibition, % (tested at 21.74 µM). hit rate 0.42% among 220,000. AID 1085; in the data active = inhibition above about 50%
# eIF4E-4G inh: eIF4E/eIF4G interaction inhibition in translation initiation | TR-FRET eIF4E-eIF4GI(517-606) binding, 2 h | inhibition, % at 21.7 µM | hit rate 0.37% among 220,000;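 note: 0% = full FRET control wells and 100% = background wells lacking eIF4GI fragment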
# WT yeast gro inh: growth inhibition of WT yeast, mitochondrial fusion screen; AID 1362; mitochondrial fusion phenotypic screen, WT strain; hit rate 2.1% among 190,000; inhibition, % at 10 µM; in the data active = inhibition above about 58%; tested in S. cerevisiae
# RBBP9 inhibitor: blocks human serine hydrolase RBBP9 | hit rate 0.2% among 220,000 | inhibition, % at 7.94 µM | AID 1515 | recombinant RBBP9, FP-Rh probe fluorescence polarization;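 active = inhibition above the campaign mean of all tested compounds plus 3 SD, cut at about 14% in these data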;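 note: plate controls were DMSO wells with RBBP9 for no effect and wells lacking RBBP9 protein for full effect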
#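 System: RBBP9 protein | Quantity: 2.5 µM RBBP9 dispensing solution, before mixing | Reagent: FP-Rh probe, 375 nM dispensing solution | Timing: Enzyme-compound preincubation 30 min, then probe labeling 45 min, 25 °C | Measured by: Fluorescence polarization | Read-out: % inhibition | Replication: One well per compound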
# 14-3-3 Bad inh: disrupts binding of bovine 14-3-3 zeta to phospho-Bad peptide. P63103. inhibition, % at 21.7 µM. hit rate 0.71% among 220,000. TR-FRET 14-3-3zeta/Dy647-pBad peptide displacement, 1 h;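 active = inhibition above about 70%, limit read from the data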;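 note: 0% = full 14-3-3 plus peptide FRET controls and 100% = background without 14-3-3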
# NCF1 inh: p47phox (human) inhibition; p47phox/p22phox peptide binding, fluorescence polarization, 2 h; AID 1274; P14598; inhibition, % at 24.7 µM; hit rate 0.53% among 220,000;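 note: 0% = p47phox with labelled peptide and 100% = labelled peptide alone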
# Target sequence (P14598 whole entry, looked up): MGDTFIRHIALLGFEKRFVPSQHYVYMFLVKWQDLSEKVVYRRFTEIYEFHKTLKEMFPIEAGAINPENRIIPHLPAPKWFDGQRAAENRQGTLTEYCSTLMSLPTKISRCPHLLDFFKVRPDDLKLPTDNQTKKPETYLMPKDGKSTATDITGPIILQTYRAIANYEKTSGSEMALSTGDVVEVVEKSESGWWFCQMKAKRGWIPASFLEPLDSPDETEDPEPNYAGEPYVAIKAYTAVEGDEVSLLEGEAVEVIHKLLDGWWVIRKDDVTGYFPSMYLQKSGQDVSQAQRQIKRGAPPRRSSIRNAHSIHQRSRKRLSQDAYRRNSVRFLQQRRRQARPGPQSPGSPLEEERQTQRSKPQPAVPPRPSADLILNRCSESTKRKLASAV
# * marks the source's active call; other numbers are inactive results; x = not tested or not shown; + = active, no number; [ ] = remark or other dose. Sampled rows, rich in hits. Any-hit rate of the full collection: about 3.7%.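 Rule for the calls, unless noted: active = inhibition above about 30% (limit read from the data); inactive = the rest.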
SMILES,EBV gp42 block,eIF4E-4G inh,WT yeast gro inh,RBBP9 inhibitor,14-3-3 Bad inh,NCF1 inh
Clc1ccc(Cl)c2sc(N3CCCC3)nc12,2,4,10,-4,0,-8
Oc1ccccc1/C=N/Nc1cccc2cccnc12,6,-7,-3,0,-9,-12
Cc1ccc(-n2c(Cc3cccs3)nnc2SCC(=O)Nc2ccc(F)c(F)c2)cc1,2,-18,15,-4,-4,75*
O=C(Cc1ccc([N+](=O)[O-])cc1)N1N=C(C2CC2)CC1(O)C(F)(F)F (configuration not stated),3,1,13,0,91*,-5
CCOC(=O)Cn1c(=O)c(-c2ccccc2N)nc2ccccc21,-11,-16,6,x,0,0
Fc1ccc(-c2csc3[n+]2CCS3)cc1,4,0,70*,-2,-2,-4
O=C(CSc1nc2ccccc2c(=O)n1Cc1ccco1)NCc1ccco1,8,10,-12,-5,88*[fluorescence artefact?],-7
CC(C)(C)N=C1NN=C(c2ccc(Cl)cc2)CS1,-9,-10,x,-19,-1,-1
CCOC(=O)C1=C(C)Nc2ccccc2N=C1N,-3,2,-4,-4,-12,-5
COc1ccc(C(=NNc2ccccc2C(=O)O)c2ccc(OC)cc2)cc1,22,5,82*,-7,4,-1
CCOC(=O)C1CCN(CCC(=O)Nc2ccc(C)cc2)CC1,-4,-1,-11,4,-10,-7
CCN(CC)CCSc1nnc2c3ccccc3n(Cc3ccccc3)c2n1,-13,-15,x,-1,1,-3
COCCNC(=S)NN(c1ccccc1)c1ccccc1,-1,2,9,2,-13,-14
CC(=O)CCc1oc2ccc([N+](=O)[O-])cc2c1-c1ccc(C)o1,0,-3,27,-2,-5,0
Cc1sc2ncn(/N=C/c3ccco3)c(=O)c2c1C,-5,-8,x,-5,1,-7
Cc1c(NC(=O)CN2CCN(c3ccccc3)CC2)c(=O)n(-c2ccccc2)n1C,-11,5,-5,-10,-4,-6
O=C(O)c1cc(C(F)(F)F)nc2c(C(F)(F)F)cccc12,-3,1,-1,-6,0,-2
COc1ccc(-n2c(Cc3cccn3C)nnc2SCC(=O)Nc2ccccc2)cc1,9,3,12,-4,2,-24
Cc1ccc(OCCCCN2CCCC(C)C2)c([N+](=O)[O-])c1 (configuration not stated),2,3,18,3,22,0
O=C(Cc1ccccc1[N+](=O)[O-])NCCC1=CCCCC1,3,1,-8,-13,3,5
O=C(NCC1CCCO1)C1CCCN1C(=O)Nc1ccc(Cl)cc1 (configuration not stated),-15,3,-19,-15,-6,-3
O=C(C1CCCN(Cc2cccc(F)c2)C1)N1CCCCC1 (configuration not stated),-14,-7,-5,6,86*,2
CCOC(=O)c1c(CC(C)C)csc1NC(=O)COC(=O)c1cc(OC)c(OC)cc1[N+](=O)[O-],-10,1,-19,6,3,-13
CCOC(=O)c1cnc2ccc(OCC)cc2c1N1CCN(c2ccccc2)CC1,-9,-1,74*,-12,-12,-10
COC1=C/C(=C/c2c(N)n3nc(-c4ccc(C)cc4)sc3nc2=O)C=CC1=O,46,22,0,-16,72*,-125
CC(=O)Nc1ccc2nc3c(=O)n(C)c(=O)n(C)c3nc2c1,102*,16,x,4,10,-17
Cc1c(NC(=O)CN2CC(C)OC(C)C2)c(=O)n(-c2ccccc2)n1C (configuration not stated),1,9,-4,-11,86*,-2
CCCc1ccc(NS(=O)(=O)c2c(C)oc(C)c2C(=O)OC)cc1,3,-4,x,-3,0,-15
CNC(=S)NNC(=O)CNc1ccc(C)c(Cl)c1,-12,0,12,-6,-16,+
OCCNc1nc(Nc2ccc(Br)cc2)nc2ccccc12,56*,1,78,-5,22,-33
